zfTRPN1 agonist = activates the zebrafish TRPN1 channel; activation, % at 3 µM; AID 1424; hit rate 0.18% among 220,000; HEK293 zebrafish TRPN1-YFP, Fluo-8 calcium fluorescence; 100% = response to 87 µM carbachol;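 active = activation above its plate's cutoff, the mean activation of test wells on that plate plus 3 SD, cut at about 19% in these data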;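 also: 0% = DMSO alone and 100% = 87 µM carbachol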
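Material – zebrafish TRPN1-YFP in HEK293 cells · Doses – 3 µM single point · Schedule – dye 1 h 37 °C plus 30 min RT · Signal – Fluo-8 calcium fluorescence, excitation 470-495 nm, emission 515-575 nm · Read-out – % activation versus carbachol response · Control set – carbachol high, DMSO low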
CRFR2-BP antag = CRF-BP/CRF-R2 complex antagonism; HEK293 CRF-R2/CRF-BP, CRF-induced calcium fluorescence; inhibition, % at 11.8 µM; hit rate 0.59% among 350,000; AID 588475;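 active = inhibition of the ligand-induced calcium signal above about 50% at the single tested concentration, limit read from the data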
TRPML3 agonist = activates the human TRPML3 channel. Q8TDD5. HEK293 TRPML3-YFP, Fluo-8 calcium fluorescence; 100% = the carbachol control signal. activation, % at 3 µM. hit rate 0.29% among 220,000. AID 1448;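 active = activation above its plate's cutoff, the mean activation of the plate's test wells plus 3 SD, cut at about 12% in these data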;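 also: 0% = DMSO only wells and 100% = carbachol wells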
Target sequence (Q8TDD5 whole entry, looked up): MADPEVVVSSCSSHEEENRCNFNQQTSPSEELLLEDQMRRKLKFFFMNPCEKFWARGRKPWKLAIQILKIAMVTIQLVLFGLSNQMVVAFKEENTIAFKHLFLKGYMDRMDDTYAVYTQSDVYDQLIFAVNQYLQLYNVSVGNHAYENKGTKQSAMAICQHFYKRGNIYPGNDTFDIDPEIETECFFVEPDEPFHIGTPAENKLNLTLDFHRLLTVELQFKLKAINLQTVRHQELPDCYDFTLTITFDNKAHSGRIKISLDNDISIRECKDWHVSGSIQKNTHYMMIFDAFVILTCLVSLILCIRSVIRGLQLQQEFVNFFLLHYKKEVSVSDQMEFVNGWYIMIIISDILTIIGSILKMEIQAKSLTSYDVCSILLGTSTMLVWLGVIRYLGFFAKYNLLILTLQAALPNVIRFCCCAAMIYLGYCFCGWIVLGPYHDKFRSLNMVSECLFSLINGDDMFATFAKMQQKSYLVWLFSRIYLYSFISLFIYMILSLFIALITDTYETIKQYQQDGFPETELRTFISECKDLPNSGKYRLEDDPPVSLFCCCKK
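Test system – HEK293 line with stable expression of human TRPML3-YFP channel · Control set – carbachol 87 µM final as high control (100%), DMSO as low control (0%) · Signal – Fluo-8 calcium dye fluorescence, ex 470-495, em 515-575 nm · Incubation – 1-h 37 °C dye load, 5-s basal, 120-s post-compound reads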
CRFBP-R2 agonist = CRF-BP/CRF-R2 complex agonism | HEK293 CRF-R2/CRF-BP, calcium dye fluorescence (FLIPR); percent of saturating CRF peptide response | activation, % at 13.2 µM | hit rate 0.46% among 350,000 | AID 588473;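 active = activation of at least 50%, plus an integration ratio under a set limit after plate pattern correction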;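 also: plate controls were neutral control wells without compound for no effect and CRF at EC100 for full effect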
Active calls of the source: *; i = inactive; · = no result given. Most compounds without a hit are left out; they make up all but 1.2% or so of the library.

SMILES	zfTRPN1 agonist	CRFR2-BP antag	TRPML3 agonist	CRFBP-R2 agonist
CCC1CCCCN1CC(=O)c1c(C)[nH]c2ccc(OC)cc12 (stereo not given)	-0.3	-14.3	1.2	0.8
O=C(c1cn[nH]c1)c1cc(F)ccc1O	0.9	11.4	0.3	0.1
CSc1ccc(/C=C(/NC(=O)c2ccc(C)cc2)C(=O)Nc2cccc(F)c2)cc1	0.5	136.9*	1.3	1.5
CCOc1ccc(C2CC(c3ccc(CC)cc3)Nc3nc(N)nn32)cc1 (stereo not given)	0.0	-14.1	1.3	-1.3
CC1C(=O)C(C)C(c2cccs2)NC1c1cccs1 (stereo not given)	-1.3	57.3*	-0.5	-2.2
CC1=C(c2ccccc2)C(O)(c2ccccc2)C(C)C1=O (stereo not given)	·	59.1*	·	-4.5
COc1ccc(OC)c(N(CC(=O)N2CCCC2)S(=O)(=O)c2ccc(C)cc2)c1	·	10.7	·	-0.8
CCOC(=O)c1sc(NC(=S)NC(=O)c2ccccc2)nc1C	1.6	-21.9	0.6	30.1
CSCCC(=O)NC1CC(C)(C)Cc2c1cnn2-c1ccccc1C (stereo not given)	·	-0.7	·	-1.2
CCOc1ccc(N2CC(C(=O)NCc3nnnn3-c3ccc(C)c(C)c3)CC2=O)cc1 (stereo not given)	·	53.5*	·	-0.4
Cn1c(-c2c(N)n(-c3ccccc3)c3nc4ccccc4nc23)nc2ccccc21	5.9	-200.3	1.7	85.8*
Cc1cccc(N2C(=O)C(O)=C(C(=O)c3cccs3)C2c2ccc(F)cc2)n1 (stereo not given)	0.0	18.0	-0.4	-0.3
N#C/C(=N/Nc1ccc(OC(F)(F)F)cc1)C(N)=S	22.5*	35.9	14.7*	41.5
Cc1ccc(C2(C)NC(=O)N(CC(=O)N(C)CC(=O)Nc3cccc(F)c3)C2=O)cc1 (stereo not given)	·	-8.1	·	0.8
CC1=CC(C)(C)N2C(=O)C3(C(C#N)=C(N)Oc4cc(O)ccc43)c3c(C)c(C)cc1c32 (stereo not given)	0.0	66.4*	0.6	-1.3
COc1ccc(CNC(=O)[C@H](C)NC(=O)C2CCN(S(=O)(=O)c3ccc(F)cc3)CC2)cc1	·	81.8*	·	-1.2
CC(=O)N1CC=C2C(C#N)=C(N)C(C#N)(C#N)C(CCc3ccccc3)C2C1 (stereo not given)	-0.6	-1.5	0.3	-0.9
CCOc1ccc(NS(=O)(=O)c2ccc(C(=O)N3CC(C)OC(C)C3)cc2)cc1 (stereo not given)	·	-27.5	·	108.4*
Cc1ccc(N(C(=O)Cn2nnc(-c3ccccc3)n2)C(C(=O)NC2CCCCC2)c2ccccn2)cc1C (stereo not given)	3.2	55.9*	0.8	-2.7
Cc1nc(N)c(Cc2ccccc2F)c(N)n1	1.1	-22.1	0.2	2.2
CCOCCCNC(=S)N1CCC(NC(=O)c2ccco2)CC1	0.7	-3.1	0.2	0.3
CC1CCC2=NN(C(=O)c3ccco3)C(O)(C(F)(F)F)C2C1 (stereo not given)	-0.1	67.3*	-0.2	-1.2
COc1ccc(NC(=O)CCSc2ccc(C)cc2)cc1	0.7	22.3	-1.4	-8.9
Cc1ccc(NC(=O)CCn2cc(C(F)(F)F)ccc2=O)cc1	0.6	122.3*	1.8	0.1
O=C(NNc1ncnc2c1cnn2-c1ccc(F)cc1)c1ccco1	·	68.0*	·	-1.6
SMILES	zfTRPN1 agonist	CRFR2-BP antag	TRPML3 agonist	CRFBP-R2 agonist
CCOc1ccc(S(=O)(=O)N2CCCCC2)c2ccccc12	-0.7	15.3	61.6*	0.3
CCCCN(C(=O)CNC(=O)c1cccs1)C(C(=O)NC1CCCCC1)c1cccnc1 (stereo not given)	1.9	-16.4	3.4	-0.1
CCOc1ccccc1C=C1SC(=S)N(CC)C1=O	·	-13.1	·	3.5
O=C(CC1C(=O)NCCN1C(=S)Nc1ccccc1)Nc1ccc2c(c1)OCCO2 (stereo not given)	1.0	-12.2	-0.2	2.8
COc1ccc(C(=O)N2CC3(CC(c4cccc(NC(=O)COc5ccc(Cl)cc5)c4)=NO3)C[C@@H]2C(N)=O)cc1 (stereo not given in full)	·	-2.3	·	1.9
CCN(CC)c1ccc(/C=C2\CCC(/C=N/NC(=O)c3ccc(=O)n(C)c3)=C2N2CCOCC2)cc1	4.7	-146.4	2.3	96.1*
CC1CN(C2=NC(=O)/C(=C3/C(=O)N(Cc4ccc(F)cc4)c4ccccc43)S2)CC(C)O1 (stereo not given)	0.3	12.5	0.1	-1.7
CS(=O)(=O)Oc1ccc(Br)c2cccnc12	-0.2	62.3*	0.3	-1.7
CCCS(=O)(=O)N1CCCC(C(=O)NCCCN(CC)c2cccc(C)c2)C1 (stereo not given)	-0.5	93.6*	0.3	2.5
CCCN1C2CCCC1CC(NC(=O)c1ccc(C(C)(C)C)cc1)C2 (stereo not given)	·	1.8	·	-1.8
COc1cc(N2CCCC2)c(OC)cc1/C=C1/NC(=S)NC1=O	60.5*	-168.3	17.3*	177.7*
CCOc1ccc(S(=O)(=O)Nc2ccc(C(=O)N3CC(C)OC(C)C3)cc2)cc1 (stereo not given)	·	-18.7	·	36.0
CCOc1ccc(S(=O)(=O)N2CCOCC2)c2ccccc12	·	1.6	·	-0.1
CCC(c1nnc(SCC(=O)Nc2cccc(S(N)(=O)=O)c2)n1Cc1ccccc1)N(C)C (stereo not given)	1.1	7.3	0.1	0.1
O=c1oc(-c2ccccc2)nc2sc3c(c12)CCC3	-0.1	2.0	0.7	0.3
C#CCOCCOCCOCCNc1nc(N2CCN(C(=O)CCCCCCCCCCNC(=O)[C@@H](CCC(=O)O)n3cc(CCCCCN)nn3)CC2)nc(N2CCN(C(=O)CCCCCCCCCCNC(=O)[C@H](CCCCN)n3cc(C[C@@H](C)CC)nn3)CC2)n1	·	-188.6	·	148.9*
O=C(NC1CCCCC1)c1cccc2c1C(=O)c1ccc(N3CCC(Cc4ccccc4)CC3)cc1S2(=O)=O	·	-31.6	·	58.4*
COc1cc(C(=O)NCC(=O)N2CCN(S(=O)(=O)c3ccccc3)CC2)cc(OC)c1OC	·	-11.3	·	-0.4
O=C(Cn1c(=O)oc2ccccc21)N1CCN(S(=O)(=O)c2ccccc2)CC1	·	5.0	·	1.1
COc1ccc(N(CC(=O)NCCc2ccc(OC)c(OC)c2)S(=O)(=O)c2c(C)noc2C)cc1	·	107.9*	·	-0.9
Cn1c(=O)c(NCCO)c2c3c(cccc31)C(=O)c1ccccc1-2	454.3*	i	282.3*	865.0
CCN(CC)S(=O)(=O)c1cc(OC)c(C)cc1C	-1.6	68.8*	0.6	-2.0
CNc1nc(NC)nc(NNC(=O)c2ccccc2)n1	·	50.8*	·	-1.9
CC1CCN(C(=O)c2ccc(NS(=O)(=O)c3ccccc3)cc2)CC1	·	0.1	·	-1.7
CCOC(=O)c1sc(NC(=S)NC(=O)c2cccc(OC)c2)nc1C	·	-0.6	·	58.1*
SMILES	zfTRPN1 agonist	CRFR2-BP antag	TRPML3 agonist	CRFBP-R2 agonist
O=c1[nH]c(SCc2n[nH]c(=S)n2-c2ccccc2)nc2sc3c(c12)CCC3	-0.6	93.1*	0.2	-1.3
CCCc1cc(C(=O)NNC(=S)NCc2ccccc2)cs1	-1.4	8.3	-0.5	-7.1
N#C/C(=C(/O)COC(=O)c1ccccc1O)c1nc2ccccc2s1	1.8	45.2	0.9	79.2*
NC(=O)c1ccc(NCC2COc3ccccc3O2)c([N+](=O)[O-])c1 (stereo not given)	1.9	91.7*	0.5	-4.5
C=CCC(=O)OCC(=O)Nc1ccc(Oc2ccccc2)cc1	-1.9	·	-0.3	·
CCCC(=O)Nc1nnc(Sc2ccc(N(C)C)cc2)s1	0.5	69.0*	-0.2	-1.3

Bioassay records (PubChem BioAssay)
